Data from ChEMBL document CHEMBL4613249, “Serendipitous Discovery of Leucine and Methionine Depletion Agents during the Search for Polyamine Transport Inhibitors” (J Med Chem, 2020).
Active and inactive are the calls of the source.

Assays:
[1] = biological target: Large neutral amino acids transporter small subunit 1 (Homo sapiens) (UniProt Q01650); assay: Inhibition of LAT1-mediated amino acid transport in human L3.6PL cells assessed as reduction in intracellular leucine level by measuring leucine level per mg protein in cell lysate at 5 uM measured after 72 hrs by LCMS analysis (reference value: 232 +/- 10 pmol/mg); format: cell-based
How it was run: (§1)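 L3.6pl cells (50,000 cells/mL, 10 mL, 1 mM aminoguanidine) were seeded in poly-lysine-treated 9 cm dishes and incubated overnight at 37°C. They were then dosed with compound at 2, 5 or 7 μM from PBS stocks (2, 5, 7 mM) and incubated 72 h. Runs were done in triplicate, with amino acid levels per mg protein.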

[2] = tested on: L3.6pl; assay: Effect on polyamine level in human L3.6PL cells assessed as leucine level per mg protein in supernatant at 2 uM measured after 72 hrs in presence of amine oxidase suppressor aminoguanidine by LCMS analysis (reference value: 18009 +/- 9061 pmol/mg); format: functional
[3] = biological target: Large neutral amino acids transporter small subunit 1 (Homo sapiens) (UniProt Q01650); assay: Induction of LAT1-mediated polyamine efflux in human L3.6PL cells assessed as increase in [3H]leucine efflux at 60 uM measured after 30 mins at 37 degC in presence of LAT1 inhibitor JPH-203 by scintillation counting method; format: cell-based
[4] = tested on: L3.6pl; assay: Effect on polyamine level in human L3.6PL cells assessed as decrease in intracellular putrescine level at 1 uM measured after 72 hrs in presence of amine oxidase suppressor aminoguanidine and Ant-44 by LCMS analysis; format: functional, cell-based
How it was run: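 L3.6pl cells dosed with Ant-44 fixed at 2 μM plus increasing compound for 72 h at 37°C. Intracellular polyamines and Ant-44 given as nmol/mg protein, in duplicate, with a parallel untreated control.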

[5] = tested on: CHO-K1; assay: Potentiation of 0.5 uM N-(anthracenylmethyl) homospermidine-induced toxicity in CHOK1 cells assessed as increase in Ant-44-induced reduction in cell growth measured after 48 hrs in presence of amine oxidase suppressor aminoguanidine by MTS assay; format: functional, cell-based; details: Cricetulus griseus
How it was run: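 CHO K1 cells were pretreated 24 h with 1 mM aminoguanidine, then given fixed Ant-44 (0.5 μM) plus increasing compound (up to 5 μM) for 48 h at 37°C. MTS growth was read, with EC50 defined as the dose halving growth relative to Ant-44 alone. Runs were done twice in triplicate, with SD.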

[6] = biological target: Large neutral amino acids transporter small subunit 1 (Homo sapiens) (UniProt Q01650); assay: Inhibition of LAT1-mediated amino acid transport in human L3.6PL cells assessed as reduction in intracellular leucine level measured after 72 hrs by LCMS analysis; format: cell-based; how it was run: as §1
[7] = tested on: L3.6pl; assay: Effect on polyamine level in human L3.6PL cells assessed as leucine level per mg protein in supernatant at 5 uM measured after 72 hrs in presence of amine oxidase suppressor aminoguanidine by LCMS analysis (reference value: 18009 +/- 9061 pmol/mg); format: functional
[8] = Toxicity in mouse at 1 mg/kg, ip measured over 24 hrs; format: organism-based; details: in vivo
[9] = tested on: L3.6pl; assay: Effect on polyamine level in human L3.6PL cells assessed as putrescine level per mg protein in supernatant at 2 uM measured after 72 hrs in presence of amine oxidase suppressor aminoguanidine by LCMS analysis (reference value: 977 +/- 522 pmol/mg); format: functional
[10] = tested on: CHO-K1; assay: Induction of polyamine efflux in aminoguanidine pretreated CHOK1 cells assessed as reduction in cell viability measured after 72 hrs in presence of spermidine by MTS assay; format: ADME, cell-based, Cricetulus griseus; details: chinese hamster, cho-k1, 72 h
[11] = tested on: L3.6pl; assay: Induction of polyamine import in human L3.6PL cells assessed as increase in intracellular Ant-44 uptake by measuring Ant-44 level per protein at 1 measured up to 72 hrs in presence of amine oxidase suppressor aminoguanidine by LCMS analysis (reference value: 2.15 +/- 0.1 nmol/mg); format: functional
[12] = tested on: L3.6pl; assay: Effect on polyamine level in human L3.6PL cells assessed as methionine level human L3.6PL cells assessed per mg protein in supernatant at 5 uM pretreated with aminoguanidine for 24 hrs followed by compound treatment after 72 hrs by LCMS analysis (reference value: 22834 +/- 1984 pmol/mg); format: functional
[13] = biological target: Large neutral amino acids transporter small subunit 1 (Homo sapiens) (UniProt Q01650); assay: Induction of LAT1-mediated polyamine efflux in aminoguanidine pretreated human L3.6PL cells assessed as reduction in cell viability at 5 uM measured after 72 hrs in presence of putrescine by MTS assay; format: cell-based
How it was run: (§2)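 L3.6pl cells pre-incubated 24 h with 250 μM aminoguanidine. Then given increasing compound plus putrescine, spermidine or spermine, each fixed at 1 or 5 μM, for 72 h at 37°C. Growth by MTS relative to untreated control.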

[14] = tested on: CHO-K1; assay: Induction of polyamine efflux in aminoguanidine pretreated CHOK1 cells assessed as reduction in cell viability measured after 72 hrs in presence of spermine by MTS assay; format: ADME, cell-based, Cricetulus griseus; details: chinese hamster, cho-k1, 72 h
[15] = tested on: L3.6pl; assay: Effect on polyamine level in human L3.6PL cells assessed as phenylalanine level per mg protein in supernatant at 2 uM measured after 72 hrs in presence of amine oxidase suppressor aminoguanidine by LCMS analysis (reference value: 14299 +/- 7194 pmol/mg); format: functional
[16] = biological target: Large neutral amino acids transporter small subunit 1 (Homo sapiens) (UniProt Q01650); assay: Inhibition of LAT1-mediated amino acid transport in human L3.6PL cells assessed as reduction in intracellular leucine level by measuring leucine level per mg protein in cell lysate at 2 uM measured after 72 hrs by LCMS analysis (reference value: 232 +/- 10 pmol/mg); format: cell-based; how it was run: as §1
[17] = tested on: L3.6pl; assay: Effect on polyamine level in human L3.6PL cells assessed as ornithine level per mg protein in supernatant at 5 uM measured after 72 hrs in presence of amine oxidase suppressor aminoguanidine by LCMS analysis (reference value: 10588 +/- 3212 pmol/mg); format: functional
[18] = biological target: Large neutral amino acids transporter small subunit 1 (Homo sapiens) (UniProt Q01650); assay: Induction of LAT1-mediated polyamine efflux in aminoguanidine pretreated human L3.6PL cells assessed as reduction in cell viability at 5 uM measured after 72 hrs in presence of spermine by MTS assay; format: cell-based; how it was run: as §2
[19] = tested on: L3.6pl; assay: Effect on polyamine level in human L3.6PL cells assessed as decrease in intracellular spermidine level at 2 to 7 uM measured after 72 hrs in presence of amine oxidase suppressor aminoguanidine by LCMS analysis; format: functional, cell-based; details: in the assay text read “by N-dansylation and HPLC analysis” for “by LCMS analysis”
How it was run: (§3)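 L3.6pl cells, 50,000 cells/mL in 10 mL per Petri dish with 1 mM aminoguanidine, plated overnight. Dosed with compound at 2, 5 or 7 μM from PBS stocks, then 72 h at 37°C. Intracellular polyamines measured by N-dansylation and HPLC, in duplicate, as nmol/mg protein against a parallel untreated control.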

[20] = tested on: L3.6pl; assay: Cytotoxicity against human L3.6PL cells assessed as reduction in cell viability measured after 72 hrs by MTS assay; format: cell-based
How it was run: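 L3.6pl cells, 500 cells/well in RPMI 1640 with 10% FBS and 250 μM aminoguanidine, plated overnight. Compound in PBS added, then 72 h at 37°C. MTS absorbance at 490 nm. IC50 is the dose giving 50% relative growth versus untreated control. Run twice in triplicate.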

[21] = tested on: L3.6pl; assay: Effect on polyamine level in human L3.6PL cells assessed as decrease in intracellular spermine level at 7 uM measured after 72 hrs in presence of amine oxidase suppressor aminoguanidine by LCMS analysis relative to control; format: functional; set-up: scale not given: the % may be the effect or the level left; how it was run: as §3
[22] = tested on: CHO-K1; assay: Cytotoxicity against CHOK1 cells assessed as effect on cell growth up to 6 uM measured after 48 hrs by MTS assay; format: cell-based, Cricetulus griseus; details: chinese hamster, cho-k1, 48 h

Large neutral amino acids transporter small subunit 1 (Homo sapiens), sequence (Q01650 whole entry): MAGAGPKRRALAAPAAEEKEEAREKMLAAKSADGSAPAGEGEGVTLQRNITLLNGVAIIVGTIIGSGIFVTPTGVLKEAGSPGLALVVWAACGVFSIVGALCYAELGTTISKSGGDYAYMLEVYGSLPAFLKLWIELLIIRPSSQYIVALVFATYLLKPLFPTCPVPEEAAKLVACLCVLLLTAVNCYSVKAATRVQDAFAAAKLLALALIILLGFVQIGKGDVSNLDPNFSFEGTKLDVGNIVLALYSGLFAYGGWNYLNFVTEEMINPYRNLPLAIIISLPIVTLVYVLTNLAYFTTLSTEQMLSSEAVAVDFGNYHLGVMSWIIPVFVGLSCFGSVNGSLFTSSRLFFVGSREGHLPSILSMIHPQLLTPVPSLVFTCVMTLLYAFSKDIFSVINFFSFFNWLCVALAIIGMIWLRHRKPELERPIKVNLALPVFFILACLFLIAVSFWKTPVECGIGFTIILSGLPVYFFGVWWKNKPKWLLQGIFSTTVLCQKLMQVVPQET

## CC(C)CCN1CCN([C@@H](CNCc2ccccc2)CC2CCCCC2)C[C@@H]1CC(C)C
[1]
  Activity: 94 pmol/mg
[2]
  Activity: 15055 pmol/mg
[3]
  Activity: inactive
[4]
  Activity: Active
[5]
  Activity: Dose-dependent effect
[5]; CHO-K1, 48 h
  EC50: 60 nM
[6]
  inhibition: Dose-dependent effect
[7]
  Activity: 202092 pmol/mg
[8]
  Activity: Non-Toxic
[9]
  Activity: 938 pmol/mg
[10]
  Activity: Active
[11]
  Activity: 2.08 nmol/mg
[12]
  Activity: 64036 pmol/mg
[13]
  Activity: Active
[14]
  Activity: Active
[15]
  Activity: 11954 pmol/mg
[16]
  Activity: 152 pmol/mg
[17]
  Activity: 15951 pmol/mg
[18]
  Activity: Active
[19]
  Activity: Active
[20]
  IC50: 5900 nM
[21]
  Activity: 30%
[22]
  Activity: Non-Toxic
